Reference: ChEMBL document CHEMBL1138321, “Asymmetric synthesis of conformationally constrained fingolimod analogues--discovery of an orally active sphingosine 1-phosphate receptor type-1 agonist and receptor type-3 antagonist” (J Med Chem, 2007)
Calls of active or inactive are those of the source. No cut-off for these calls is given here.

How the values were obtained:
Mus musculus [1] = assay: Induction of lymphopenia in C57B1/6J mouse at 1 mg/kg, po after 8 days; type: functional, organism-based; parameters: dose 1 mg/kg
Procedure, shortened: (§1)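 Female C57Bl/6j mice (n=3 per group) received a single oral gavage of 1 mg/kg in 2% hydroxypropyl β-cyclodextrin on day 0. Blood was drawn from the orbital sinus under light anesthesia on the indicated days. Total lymphocytes were counted on a Hemavet 950 blood analyzer.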

Mus musculus [2] = assay: Induction of lymphopenia in C57B1/6J mouse at 1 mg/kg, po after 48 hrs; type: functional, organism-based; parameters: dose 1 mg/kg; procedure, shortened: as §1
[3] = target: T1, Sphingosine kinase 2 (Mus musculus) (UniProt Q9JIA7); assay: Substrate activity at mouse Sphk2 expressed in HEK293T cells; settings: HEK-293T
T1 sequence (whole entry): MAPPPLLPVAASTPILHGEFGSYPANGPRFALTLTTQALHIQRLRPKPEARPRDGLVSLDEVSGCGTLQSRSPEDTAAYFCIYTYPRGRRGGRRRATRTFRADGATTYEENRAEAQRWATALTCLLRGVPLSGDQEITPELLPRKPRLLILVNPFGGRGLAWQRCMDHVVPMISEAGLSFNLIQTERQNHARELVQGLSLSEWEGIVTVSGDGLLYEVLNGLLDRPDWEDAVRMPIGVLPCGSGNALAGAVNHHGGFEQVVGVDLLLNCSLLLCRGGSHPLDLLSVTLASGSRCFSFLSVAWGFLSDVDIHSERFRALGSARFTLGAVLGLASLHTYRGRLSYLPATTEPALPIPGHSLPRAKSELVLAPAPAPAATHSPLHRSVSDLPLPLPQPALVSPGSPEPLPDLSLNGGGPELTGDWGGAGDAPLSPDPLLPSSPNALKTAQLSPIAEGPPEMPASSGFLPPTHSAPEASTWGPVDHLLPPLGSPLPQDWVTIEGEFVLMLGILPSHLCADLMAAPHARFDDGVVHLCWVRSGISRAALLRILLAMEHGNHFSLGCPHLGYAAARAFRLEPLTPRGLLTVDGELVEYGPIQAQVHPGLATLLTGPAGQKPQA

[4] = target: T2, Sphingosine 1-phosphate receptor 4 (Homo sapiens) (UniProt O95977); assay: Activity at S1P4 receptor
T2 sequence (whole entry): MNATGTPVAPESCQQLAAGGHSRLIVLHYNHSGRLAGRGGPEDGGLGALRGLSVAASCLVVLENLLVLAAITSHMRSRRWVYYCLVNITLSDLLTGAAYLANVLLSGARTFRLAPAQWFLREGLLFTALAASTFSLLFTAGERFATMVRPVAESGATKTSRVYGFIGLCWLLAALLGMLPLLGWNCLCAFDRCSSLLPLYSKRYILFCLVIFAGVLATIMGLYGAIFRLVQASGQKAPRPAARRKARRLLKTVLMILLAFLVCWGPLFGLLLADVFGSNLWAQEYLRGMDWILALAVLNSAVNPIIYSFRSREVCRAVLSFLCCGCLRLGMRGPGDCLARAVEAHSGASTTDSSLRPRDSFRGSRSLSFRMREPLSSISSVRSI

[5] = target: Sphingosine 1-phosphate receptor 2 (Homo sapiens) (UniProt O95136); assay: Activity at S1P2 receptor
Sphingosine 1-phosphate receptor 2 (Homo sapiens), sequence (O95136 whole entry): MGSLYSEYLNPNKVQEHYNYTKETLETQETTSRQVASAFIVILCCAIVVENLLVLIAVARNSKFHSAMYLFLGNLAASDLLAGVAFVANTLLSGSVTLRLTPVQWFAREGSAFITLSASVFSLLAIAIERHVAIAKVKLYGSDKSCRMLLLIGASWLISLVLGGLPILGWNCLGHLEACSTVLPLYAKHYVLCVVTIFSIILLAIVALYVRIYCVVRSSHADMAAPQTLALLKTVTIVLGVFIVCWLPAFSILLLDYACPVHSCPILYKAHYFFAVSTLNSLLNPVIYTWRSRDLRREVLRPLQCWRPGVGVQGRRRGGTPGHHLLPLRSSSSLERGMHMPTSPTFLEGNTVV

[6] = target: Sphingosine 1-phosphate receptor 3 (Homo sapiens) (UniProt Q99500); assay: Antagonist activity at human S1P3 receptor expressed in CHOK1 cells assessed as effect on calcium mobilization; type: functional, cell-based; settings: CHO-K1
Sphingosine 1-phosphate receptor 3 (Homo sapiens), sequence (Q99500 whole entry): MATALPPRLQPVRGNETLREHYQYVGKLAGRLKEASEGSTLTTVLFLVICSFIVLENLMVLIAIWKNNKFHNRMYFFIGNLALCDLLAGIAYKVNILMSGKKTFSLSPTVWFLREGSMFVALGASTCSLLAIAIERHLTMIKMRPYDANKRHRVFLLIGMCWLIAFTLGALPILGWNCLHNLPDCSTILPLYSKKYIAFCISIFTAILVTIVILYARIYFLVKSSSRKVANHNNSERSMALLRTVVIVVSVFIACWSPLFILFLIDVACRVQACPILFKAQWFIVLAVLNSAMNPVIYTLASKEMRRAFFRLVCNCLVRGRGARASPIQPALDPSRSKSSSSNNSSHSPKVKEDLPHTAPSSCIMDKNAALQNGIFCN
Procedure, shortened: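 Calcium mobilization in a FACS-isolated clonal CHO K1 line stably expressing HA-tagged human S1P3, loaded with a calcium-sensitive dye. Concentration-effect curves for the agonist were run with and without 1 μM test phosphate. There were eight points in triplicate (SEM), and three independent experiments.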

[7] = target: Sphingosine 1-phosphate receptor 3 (Homo sapiens) (UniProt Q99500); assay: Agonist activity at human S1P3 receptor expressed in CHOK1 cells; type: functional, cell-based; settings: CHO-K1
Procedure, shortened: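 Human S1P3 with N-terminal HA tag, stably expressed in a FACS-isolated clonal CHO K1 line. Confluent monolayers were washed and loaded with a calcium-sensitive fluorescent dye, and calcium transients were monitored on compound addition. Eight-point concentration-effect curves were run in triplicate and presented as SEM.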

Row | Activity [3] | Activity [6] | Activity [7] | Structure (SMILES) | other results
1 | Active |  |  | CCCCCCCCc1ccc([C@@H]2CC[C@](N)(CO)C2)cc1 | Activity (Mus musculus [1]): Active; Activity (Mus musculus [2]): Active
2 |  |  |  | CCCCCCCCc1ccc(C2CCC(N)(COP(=O)(O)O)C2)cc1 (configuration not stated) | Activity [4]: Active; Activity [5]: inactive
3 | inactive |  |  | CCCCCCCCc1ccc([C@H]2CC[C@@](N)(CO)C2)cc1 | 
4 | Active |  |  | CCCCCCCCc1ccc([C@H]2CC[C@](N)(CO)C2)cc1 | Activity (Mus musculus [2]): Active
5 |  | Active | inactive | CCCCCCCCc1ccc([C@H]2CC[C@](N)(COP(=O)(O)O)C2)cc1 | 
6 |  | inactive | inactive | CCCCCCCCc1ccc([C@@H]2CC[C@](N)(COP(=O)(O)O)C2)cc1 | 
7 |  | Active | inactive | CCCCCCCCc1ccc([C@H]2CC[C@@](N)(COP(=O)(O)O)C2)cc1 | 
8 |  | Active | inactive | CCCCCCCCc1ccc([C@@H]2CC[C@@](N)(COP(=O)(O)O)C2)cc1 | 
9 | inactive |  |  | CCCCCCCCc1ccc([C@@H]2CC[C@@](N)(CO)C2)cc1 | 
